S100A4 inh HTS: S100A4-myosin IIA interaction inhibition; P26447; S100A4/TAMRA-MyoIIA peptide fluorescence polarization; inhibition, % at 10.7 µM; hit rate 0.14% among 360,000; AID 652163;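 active = mean inhibition of at least 70% across replicates, with every replicate also reaching that level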
Target sequence (P26447 whole entry, looked up): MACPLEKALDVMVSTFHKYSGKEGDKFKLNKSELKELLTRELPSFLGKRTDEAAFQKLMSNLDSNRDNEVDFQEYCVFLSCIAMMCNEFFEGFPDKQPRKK
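Compound dosing: one dose per compound; test system: human S100A4 monomer with TAMRA-labelled myosin IIA peptide; probe or stimulus: TAMRA-labelled myosin IIA heavy-chain peptide probe, 5 nM; medium: HEPES buffer with Ca2+, pH 7.2; schedule: 5 min incubation before reading; benchmarks: neutral control DMSO, positive control TFP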
F508del corr: CFTR F508del correction in bronchial cells; AID 720511; hit rate 0.36% among 350,000; CFBE cells, YFP halide quenching; stimulated with forskolin plus potentiator P3; % fluorescence drop versus neutral controls; activity (quench increase), % at 7.58 µM;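 active = mean added fluorescence quench of at least 8% versus neutral control, with both replicates also reaching 8%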;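 also: cells transiently co-express mutant CFTR-F508del with the halide-sensitive YFP; corrector assay measuring rescue of mutant channel to the surface after 24 h compound exposure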
SIRT5 inh: sirtuin-5 (human) deacylase inhibition | Purified SirT5, succinyl-peptide AMC, trypsin-coupled fluorescence | inhibition, % at 15 µM | hit rate 1.1% among 330,000 | AID 652115; in the data active = inhibition above about 15%
Target sequence (Q9NXA8 whole entry, looked up): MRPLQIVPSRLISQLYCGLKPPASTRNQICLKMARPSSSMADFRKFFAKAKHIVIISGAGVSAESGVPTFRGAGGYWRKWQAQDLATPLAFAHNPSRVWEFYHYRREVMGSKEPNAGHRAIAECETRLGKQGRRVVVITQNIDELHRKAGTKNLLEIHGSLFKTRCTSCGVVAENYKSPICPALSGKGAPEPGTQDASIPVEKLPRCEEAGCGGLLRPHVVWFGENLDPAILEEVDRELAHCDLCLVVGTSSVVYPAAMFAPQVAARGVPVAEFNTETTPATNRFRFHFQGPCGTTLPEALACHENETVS
ERAP1 HTS inh: ERAP1 (human) enzyme inhibition. recombinant ERAP1, Leu-AMC fluorescence, 60 min. inhibition, % at 10.7 µM. hit rate 0.15% among 340,000. AID 652197;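 active = mean replicate inhibition of at least 30%, or all replicates individually reaching that 30% level; inactive = mean below 30% and not every replicate reaching it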;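 also: 0% = neutral control wells and 100% = L-leucinethiol positive control wells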
Ecoli rRNA inh: inhibitors of bacterial rRNA selective over humanized ribosomes. E. coli WT GFP vs humanized-ribosome RFP mutants, fluorescence, 24 h; active compounds read low; DMSO median 0, no signal -100. GFP signal change (wild-type ribosome), % (no concentration beside the values). hit rate 1.6% among 350,000;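 active = significant combined selectivity score with lowered wild-type GFP, culture density cut under 30%, mutant RFP and density less affected; inactive = any of these conditions unmet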
* marks the source's active call; other numbers are inactive results; nt = no result given; ! = repeats disagree. The list is not random: actives were taken first. Their share in the collection is about 3.1%.

SMILES	S100A4 inh HTS	F508del corr	SIRT5 inh	ERAP1 HTS inh	Ecoli rRNA inh
N#Cc1ccc(-c2ccc(C3[C@@H]4CN(C(=O)C5CCC5)C[C@H]3N4)cc2)cc1 (stereo not given in full)	-3	10*!	-6	2	6
C[C@@H]1CCCCO[C@H](CN(C)CC2CCCCC2)[C@@H](C)CN([C@@H](C)CO)C(=O)c2cc(NS(=O)(=O)c3cccs3)ccc2O1	-3	4	-1	0	1
O=C(C[C@H]1C[C@H]2c3cc(NC(=O)C4CCC4)ccc3O[C@H]2[C@@H](CO)O1)NCc1cccc(F)c1	-1	0	nt	-4	-1
O=C(C[C@@H]1CC[C@@H]2[C@H](COC[C@@H](O)CN2S(=O)(=O)c2ccccc2)O1)Nc1ccc(-c2ccccc2)cc1	0	0	-3	1	-3
CC(C)NC(=O)N[C@H]1CC[C@@H](CCNC(=O)C2CCOCC2)O[C@@H]1CO	-1	1	12	1	3
O=C(O)c1cccc(S(=O)(=O)NCCc2ccccc2)c1	5	1	5	-17	11
O=C(C[C@@H]1C[C@H]2c3cc(NS(=O)(=O)c4ccc(F)cc4)ccc3O[C@H]2[C@@H](CO)O1)N1CCOCC1	8	2	-5	0	0
CN(C)CC(=O)N[C@H]1CC[C@H](CCn2cc(C3CC3)nn2)O[C@H]1CO	-1	3	-1	0	0
Cn1ccnc1SCC(=O)NC1CCCC1	-1	1	-1	31*	10
Oc1ccc(-c2nccc(-c3ccc(Cl)cc3)n2)cc1	2	nt	0	3	2
Cn1c(N)c(C(=O)N/N=C/c2ccccc2)sc1=S	-2	-1	1	-1	-36*
CCOC(=O)CNC(=S)N(Cc1ccccc1)Cc1cccs1	-15	1	1	-1	-26*
COc1ccc(S(=O)(=O)NCCOc2ccccc2)cc1-n1cnnn1	-5	1	6	1	8
CO[C@@H]1CN(C)C(=O)c2ccc(NC(=O)C3CCC3)cc2OC[C@H](C)N(Cc2ccc(F)cc2)C[C@@H]1C	2	0	4	0	2
COc1ccc(S(=O)(=O)Nc2ccc3c(c2)C(=O)N([C@H](C)CO)C[C@H](C)[C@H](CN(C)S(=O)(=O)c2ccc(Cl)cc2)OCCCC[C@@H](C)O3)cc1	-10	3	10	-1	4
Cc1noc(C)c1NC(=O)Nc1ccc2c(c1)CC(=O)N([C@H](C)CO)C[C@H](C)[C@@H](CN(C)S(=O)(=O)c1cn(C)cn1)O2	nt	0	nt	nt	2
CCN(CC)C(=O)COC(=O)c1ccc(C)c(NC(=O)c2ccco2)c1	-12	1	5	1	-3
c1ccc2c(c1)[nH]c1nc3nncn3nc12	7	-2	18*	0	3
CC(=O)N1[C@@H]2c3cccc(=O)n3C[C@@H]2[C@@H](CO)[C@@H]1C(=O)NCc1ccccc1	nt	nt	nt	nt	-3
COc1ccc(S(=O)(=O)Nc2ccc3c(c2)C(=O)N([C@H](C)CO)C[C@H](C)[C@H](CN(C)C(=O)Nc2ccc(F)cc2)OCCCC[C@H](C)O3)cc1	10	-4	17*	1	-3
COc1ccc(S(=O)(=O)N2CC[C@@H]3[C@@H](CO)N(C)c4ccc(-c5ccc(F)cc5)cc4[C@@H]32)cc1	-5	12*	5	0	1
CC(C)(C)NC(=S)N/N=C/c1cc(Br)c(O)c(Br)c1	5	-4	1	4	-40*
O=C(O)c1cccc2cccc(-c3c4ccc(=O)c(O)c-4oc4c(O)c(O)ccc34)c12	4	-3	37*	-1	-22*
CCCN(C)C[C@@H]1Oc2cc(-c3ccccc3OC)ccc2S(=O)(=O)N([C@H](C)CO)C[C@@H]1C	2	-2	32*	-2	0
C[C@@H]1CN([C@@H](C)CO)C(=O)c2cccc(NC(=O)NC3CCCCC3)c2O[C@@H]1CN(C)Cc1ccc(Cl)c(Cl)c1	-2	9.3*	1	-1	-6
SMILES	S100A4 inh HTS	F508del corr	SIRT5 inh	ERAP1 HTS inh	Ecoli rRNA inh
COC(=O)C1=C(C)N(Cc2cccc(C(F)(F)F)c2)C(=NCc2ccc(OC)cc2)NC1c1ccccc1C(F)(F)F (stereo not given)	-6	2	15*	0	-43
CCCC(=O)NC(c1ccccc1Cl)c1ccc2cccnc2c1O (stereo not given)	4	6	-9	-4	13
C[C@@H]1CN([C@H](C)CO)C(=O)c2cccc(N(C)C)c2O[C@H]1CN(C)C	4	1	-1	3	-2
C[C@H]1CN([C@@H](C)CO)S(=O)(=O)c2ccc(C#CC3CC3)cc2O[C@H]1CN(C)Cc1ccncc1	7	1	1	0	-9
Nc1ccc2ccccc2c1N=Nc1ccccc1	-19	0	-1	2	-31*
COc1ccccc1S(=O)(=O)N(C)C[C@@H]1Oc2cc(C#CCC3CCCC3)ccc2S(=O)(=O)N([C@@H](C)CO)C[C@@H]1C	4	3	17*	-1	11
CCOC(=O)c1oc2ccc(S(=O)(=O)n3nc(-c4ccccc4)cc3N)cc2c1C	-3	8.2*	nt	4	7
Cn1c(C(=O)O)c(CC(=O)N2CCC(Cc3ccccc3)CC2)c2ccccc21	2	2	0	5	-26*
S=c1[nH]nc(-c2cc(-c3ccccc3)n[nH]2)n1/N=C/c1cccc(Cl)c1	-1	-2	2	0	-17*
O=C1OC(NCc2cccnc2)(c2ccc(Cl)cc2)c2ccccc21 (stereo not given)	0	0	3	2	-35*
O=C(CN1CCOCC1)NCC[C@@H]1CC[C@H](NC(=O)Nc2ccc(F)cc2)[C@H](CO)O1	13	1	26*	0	4
COc1ccc(CN2[C@@H](CO)[C@@H]3c4ccccc4N(C(=O)Nc4ccc(F)cc4)C[C@@H]32)cc1	-44	2	-2	nt	-6
Cn1c(SCc2ccccc2)nc(N)c(N=O)c1=O	6	1	1	1	-20*
CC(=O)Nc1ccc(NC(=O)CN(c2ccc([N+](=O)[O-])cc2)S(=O)(=O)c2ccccc2)cc1	3	-1	-4	2	-8
O=C(C[N+]1(CC#Cc2ccccc2)CCOCC1)c1ccc(Cl)cc1	1	-3	-5	4	-24*
COc1ccccc1/C=C/C(=O)N1CCC(c2ccccc2)C1 (stereo not given)	-1	nt	-2	6	-23*
O=S(=O)(Cc1cc(NCc2ccccc2)nc(-c2ccncc2)n1)c1ccccc1	0	0	1	2	11

Bioassay records as filed in PubChem BioAssay.
